Reference: ChEMBL document CHEMBL1955834, “Disparate SAR data of griseofulvin analogues for the dermatophytes Trichophyton mentagrophytes, T. rubrum, and MDA-MB-231 cancer cells” (J Med Chem, 2012)
Activity calls are given as the source filed them. No cut-off for these calls is given here.

Experiments:
MDA-MB-231 [1] = experiment: Cytotoxicity against human MDA-MB-231 cells assessed as cell viability after 48 hrs by MTT assay; format: functional, cell-based; conditions: MDA-MB-231, 48 h
In short: (§1)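 MDA-MB-231 cells were grown in L-15 with 10% FCS at 37 °C and seeded at (2-3) × 10^4 per well. Exposure was 24 and/or 48 h, then MTT for at least 4 h, with absorbance read at 570/630 nm. Each condition had at least 3 replicates, reported as mean ± SD of a representative experiment repeated at least three times.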

Trichophyton rubrum [2] = experiment: Antifungal activity against Trichophyton rubrum IBT 29284 after 7 days by micro broth dilution method; format: functional, organism-based; conditions: IBT 29284, 168 h
In short: (§2)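 T. rubrum IBT29284 was tested by broth microdilution using a 4-fold dilution series of 10 concentrations from 50 μM down to 0.2 μM, with 1% DMSO. The inoculum followed CLSI M38-A2, set to OD530 0.90–1.5 and diluted 50-fold in RPMI/MOPS at pH 7.00. Incubation was 7 days at 37 °C, read by OD. IC50 came from a variable-slope sigmoidal fit.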

[3] = test system: Trichophyton mentagrophytes; experiment: Antifungal activity against Trichophyton mentagrophytes IBT 2724 after 7 days by micro broth dilution method; format: functional, organism-based; conditions: IBT 2724, 168 h
In short: (§3)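 T. mentagrophytes IBT2724 was tested by broth microdilution using an 8-fold dilution series of 10 concentrations from 50 μM down to 0.4 μM, with 1% DMSO. The inoculum was prepared per CLSI M38-A2, adjusted to OD530 0.90–1.5 and diluted 50-fold in RPMI/MOPS at pH 7.00. Plates ran 7 days at 37 °C with an OD read-out. IC50 came from a variable-slope sigmoidal fit.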

SCC114 = experiment: Cytotoxicity against human SCC114 cells by phenotype-based spindle multipolarity assay; format: functional, cell-based
MDA-MB-231 [4] = experiment: Cytotoxicity against human MDA-MB-231 cells assessed as cell viability at 50 uM after 48 hrs by MTT assay; format: functional; conditions: for inhibition at 50 µM: MDA-MB-231, 48 h; in short: as §1
Trichophyton rubrum [5] = experiment: Antifungal activity against Trichophyton rubrum IBT 29284 at 50 uM after 7 days by micro broth dilution method; format: functional; conditions: for inhibition at 50 µM: IBT 29284, 168 h; in short: as §2
[6] = test system: Trichophyton mentagrophytes; experiment: Antifungal activity against Trichophyton mentagrophytes IBT 2724 at 50 uM after 7 days by micro broth dilution method; format: functional; conditions: for inhibition at 50 µM: IBT 2724, 168 h; in short: as §3

| SMILES | IC50 (MDA-MB-231 [1]) [nM] | IC50 [3] [nM] | inhibition (Trichophyton rubrum [5]) | other results |
| --- | --- | --- | --- | --- |
| CCOc1cc(OC)c2c(c1Cl)O[C@]1(C2=O)C(OC)=CC(=O)C[C@H]1C | 36000 | 62 | – | IC50 (Trichophyton rubrum [2]): 1300 nM |
| COC1=CC(=O)[C@@]2(Oc3c(Cl)c(OC)cc(OC)c3C2=O)[C@H](C)C1 | – | – | inactive | inhibition (SCC114): inactive; inhibition (MDA-MB-231 [4]): inactive; inhibition [6]: inactive |
| COc1cc(OC)c2c(c1Cl)O[C@]1(C2=O)C(OC(C)C)=CC(=O)C[C@H]1C | 11000 | 110 | – | IC50 (Trichophyton rubrum [2]): 3100 nM |
| COc1cc(OC)c2c(c1Cl)O[C@]1(C2=O)C(OCc2ccc(CO)cc2)=CC(=O)C[C@H]1C | 2800 | 1700 | – | inhibition at 50 µM (Trichophyton rubrum [5]): < 50% |
| COc1cc(OC)c2c(c1Cl)O[C@]1(C2=O)C(OCc2ccccc2)=CC(=O)C[C@H]1C | 2100 | 260 | – | IC50 (Trichophyton rubrum [2]): 1100 nM |
| COc1cc(OC)c2c(c1Cl)O[C@]1(C2=O)C(OCCc2ccccc2)=CC(=O)C[C@H]1C | 17000 | 280 | – | inhibition at 50 µM (Trichophyton rubrum [5]): < 50% |
| COc1cc(OC)c2c(c1Cl)O[C@@]1(C(=O)C=C(OC(C)C)C[C@H]1C)C2=O | 48000 | – | inactive | inhibition (SCC114): inactive; inhibition at 50 µM [6]: < 50% |
| COc1cc(OC)c2c(c1Cl)O[C@]1(C2=O)C(OCc2ccccc2)=C(I)C(=O)C[C@H]1C | – | 1100 | inactive | inhibition at 50 µM (MDA-MB-231 [4]): < 50% |
| CCOc1cc(OC)c(Cl)c2c1C(=O)[C@@]1(O2)C(OC)=CC(=O)C[C@H]1C | – | 290 | – | inhibition (MDA-MB-231 [4]): inactive; IC50 (Trichophyton rubrum [2]): 2000 nM |
| COc1cc(OC)c2c(c1Cl)O[C@]1(C(=O)CC(=O)C[C@@H]1C)C2=O (relative stereo) | – | – | inactive | inhibition (MDA-MB-231 [4]): inactive; inhibition at 50 µM [6]: < 50% |
| COc1cc(OC)c2c(c1Cl)O[C@]1(C2=O)C(OCc2ccc(-c3ccccc3)cc2)=CC(=O)C[C@H]1C | 5800 | – | inactive | inhibition [6]: inactive |
| COc1cc(OC)c2c(c1Cl)O[C@]1(C2=O)C(OCC23CC4CC(CC(C4)C2)C3)=CC(=O)C[C@H]1C | 4700 | – | inactive | inhibition [6]: inactive |
| COc1ccccc1COC1=CC(=O)C[C@@H](C)[C@]12Oc1c(Cl)c(OC)cc(OC)c1C2=O | 11000 | 700 | – | inhibition at 50 µM (Trichophyton rubrum [5]): < 50% |
| COc1cc(OC)c2c(c1Cl)O[C@]1(C2=O)C(Cl)=CC(=O)C[C@H]1C | 3200 | – | – | inhibition at 50 µM (Trichophyton rubrum [5]): < 50%; inhibition at 50 µM [6]: < 50% |
| COc1cc(OC)c2c(c1Cl)O[C@]1(C2=O)C(OCc2ccncc2)=CC(=O)C[C@H]1C | 19000 | – | – | inhibition at 50 µM (Trichophyton rubrum [5]): < 50%; inhibition at 50 µM [6]: < 50% |
| COc1cc(OC)c2c(c1Cl)O[C@]1(C2=O)C(OCc2ccc(C(F)(F)F)cc2)=CC(=O)C[C@H]1C | 7000 | 150 | – | IC50 (Trichophyton rubrum [2]): 1500 nM |
| COc1cc(OC)c2c(c1Cl)O[C@@]1(C2=O)[C@H](C)C[C@H](O)C[C@@H]1OC | – | 3000 | – | inhibition (MDA-MB-231 [4]): inactive; inhibition at 50 µM (Trichophyton rubrum [5]): < 50% |
| COc1cc(OC)c2c(c1Cl)O[C@]1(C2=O)C(OCc2ccccn2)=CC(=O)C[C@H]1C | 32000 | 1300 | – | inhibition at 50 µM (Trichophyton rubrum [5]): < 50% |
| COC1=CC(=O)C[C@@H](C)[C@]12Oc1c(Cl)c(OC)c([N+](=O)[O-])c(OC)c1C2=O | – | – | inactive | inhibition (MDA-MB-231 [4]): inactive; inhibition [6]: inactive |
| COC1=CC(=O)C[C@@H](C)[C@]12Oc1c(Cl)c(OC)c(N)c(OC)c1C2=O | – | – | inactive | inhibition (MDA-MB-231 [4]): inactive; inhibition [6]: inactive |
| CCOC1=CC(=O)[C@@]2(Oc3c(Cl)c(OC)cc(OC)c3C2=O)[C@H](C)C1 | – | – | inactive | inhibition (SCC114): inactive; inhibition at 50 µM (MDA-MB-231 [4]): < 50%; inhibition at 50 µM [6]: < 50% |
| COC1=CC(=O)C[C@@H](C)[C@]12Oc1c(Cl)c(O)cc(OC)c1C2=O | – | – | inactive | inhibition at 50 µM (MDA-MB-231 [4]): < 50%; inhibition [6]: inactive |
| COc1cc(OC)c2c(c1Cl)O[C@]1(C2=O)C(SCc2ccccc2)=CC(=O)C[C@H]1C | 4700 | 58 | – | IC50 (Trichophyton rubrum [2]): 1300 nM |
| COc1cc(OC)c2c(c1Cl)O[C@]1(C2=O)C(OCc2ccc(F)cc2)=CC(=O)C[C@H]1C | 6500 | 41 | – | IC50 (Trichophyton rubrum [2]): 830 nM |
